A short description of assay [1]: MIC ratio measured as the mean MICs of gram-negative bacteria. It is filed as functional. An outline of the steps: (§1)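 Geometric mean of the MICs (µg/mL) over the Gram-negative or the Gram-positive strains of the 10-organism microtitration panel, calculated separately for each class.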
In assay [2] the target is DNA gyrase (Escherichia coli) (UniProt P0AES6+P0AES4).
Assay [3] can be described thus: MIC ratio measured as the mean MICs of gram-positive bacteria. It is filed as functional. An outline of the steps:
as §1

For the next assay, the system named is Bacteria. The experiment in a line: Antibacterial activity was determined against gram negative organism, Providencia rettgeri. (M1771). The class given is functional. An outline of the steps: (§2)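 MIC by standard microtitration against a panel of 10 representative Gram-negative and Gram-positive organisms; values reported in µg/mL.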
The next assay has as its system Enterobacter cloacae. The experiment in a line: Antibacterial activity against gram negative organism, […] (MA2646). The class given is functional.
Assay [4] has as its system Staphylococcus aureus. The experiment in a line: Antibacterial activity was determined against gram positive organism, Staphylococcus aureus (H228). It is filed as functional. An outline of the steps:
as §2

Assay [5] has as its system Staphylococcus aureus. The experiment in a line: Antibacterial activity was determined against gram positive organism, Staphylococcus aureus (UC76). The class given is functional. In short, it runs like this:
as §2

In a further assay the test system is Escherichia coli. The experiment in a line: Antibacterial activity was determined against gram negative organism, E. coli(vogel). It is filed as functional. An outline of the steps: as §2
For the next assay, the system named is Enterococcus faecalis. The experiment in a line: Antibacterial activity was determined against gram positive organism, Streptococcus faecalis (MGH-2). It is filed as functional. In short, it runs like this:
as §2

A further assay concerns Streptococcus pyogenes. The experiment in a line: Antibacterial activity was determined against gram positive organism, Streptococcus pyogenes (C203). The class given is functional. An outline of the steps: as §2
A further assay relates to Klebsiella pneumoniae. The experiment in a line: Antibacterial activity was determined against gram negative organism, K. pneumoniae (MGH-2). The class given is functional. In short, it runs like this:
as §2

A further assay concerns Streptococcus pneumoniae. Put plainly: Antibacterial activity was determined against gram positive organism, Streptococcus pneumoniae (SV-1). It is filed as functional. An outline of the steps:
as §2

For another assay, the system named is Pseudomonas aeruginosa. Put plainly: Antibacterial activity was determined against gram negative organism, Pseudomonas aeruginosa (UI-18). The class given is functional. In short, it runs like this:
as §2

In brackets after ≈: the same amount, converted by molar mass.

The MIC is the least concentration at which growth counts as inhibited.

On to `CCn1cc(C(=O)O)c(=O)c2cc(F)c(N3CCNCC3)cc21` [NORFLOXACIN], for which the Ratio in assay [1] worked out at 0.057; in [3] it was 0.61. Further, the DNA cleavage in assay [2] is 1 µg/mL. Also, the MIC with Bacteria came out at 0.025 µg/mL (≈ 0.0783 µM).

Turning to `CCn1cc(C(=O)O)c(=O)c2c(C)c(F)c(N3CCNCC3)cc21`, the MIC in the assay with Enterobacter cloacae worked out at 0.2 µg/mL (≈ 0.6 µM); against Staphylococcus aureus [4] it was 3.1 µg/mL (≈ 9.3 µM); against Staphylococcus aureus [5], 0.4 µg/mL (≈ 1.2 µM); with Escherichia coli, 0.1 µg/mL (≈ 0.3 µM); with Enterococcus faecalis, 1.6 µg/mL (≈ 4.8 µM); against Streptococcus pyogenes it was 6.3 µg/mL (≈ 18.9 µM). Further, the MIC against Klebsiella pneumoniae is 0.4 µg/mL (≈ 1.2 µM); against Streptococcus pneumoniae, 3.1 µg/mL (≈ 9.3 µM); in the assay with Pseudomonas aeruginosa, 1.6 µg/mL (≈ 4.8 µM); against Bacteria, 0.4 µg/mL (≈ 1.2 µM). Besides, the Ratio in assay [1] is 0.35; in assay [3], 2.08. For the same compound, the DNA cleavage in assay [2] was 3 µg/mL.

Regarding `CCn1cc(C(=O)O)c(=O)c2cc(F)c(N3CC(C)NC(C)C3)cc21` (centres undefined), the MIC in the assay on Enterobacter cloacae came out at 0.2 µg/mL (≈ 0.576 µM); against Staphylococcus aureus [4], 1.6 µg/mL (≈ 4.61 µM); against Staphylococcus aureus [5], 0.4 µg/mL (≈ 1.15 µM); against Escherichia coli, 0.2 µg/mL (≈ 0.576 µM); with Enterococcus faecalis, 1.6 µg/mL (≈ 4.61 µM); against Streptococcus pyogenes, 1.6 µg/mL (≈ 4.61 µM). Further, the MIC is 0.4 µg/mL (≈ 1.15 µM) in the assay on Klebsiella pneumoniae, 1.6 µg/mL (≈ 4.61 µM) in the assay with Streptococcus pneumoniae, 6.3 µg/mL (≈ 18.1 µM) in the assay on Pseudomonas aeruginosa and 0.8 µg/mL (≈ 2.3 µM) in the assay with Bacteria. Further, the Ratio is 0.6 in [1] and 1.21 in assay [3].

On to `Cc1c(F)c(N2CCNCC2)c(Cl)c2c1c(=O)c(C(=O)O)cn2C1CC1`, for which the MIC in the assay with Enterobacter cloacae amounted to 0.05 µg/mL (≈ 0.132 µM); against Staphylococcus aureus [4] it was 0.05 µg/mL (≈ 0.132 µM); with Staphylococcus aureus [5], 0.025 µg/mL (≈ 0.0658 µM); against Escherichia coli, 0.025 µg/mL (≈ 0.0658 µM); against Enterococcus faecalis, 0.2 µg/mL (≈ 0.527 µM); with Streptococcus pyogenes, 0.2 µg/mL (≈ 0.527 µM). Besides, the MIC with Klebsiella pneumoniae turned out to be 0.1 µg/mL (≈ 0.263 µM); in the assay on Streptococcus pneumoniae it was 0.1 µg/mL (≈ 0.263 µM); with Pseudomonas aeruginosa it was 0.2 µg/mL (≈ 0.527 µM); against Bacteria, 0.2 µg/mL (≈ 0.527 µM). Further, the Ratio in assay [1] and in [3] was 0.087 each time. Also, the DNA cleavage in assay [2] turned out to be 1.5 µg/mL.

For `CCc1c(F)c(N2CCC(N)C2)cc2c1c(=O)c(C(=O)O)cn2C1CC1` (centres undefined), the MIC with Enterobacter cloacae stood at 0.8 µg/mL (≈ 2.23 µM); in the assay with Staphylococcus aureus [4] it was 12.5 µg/mL (≈ 34.8 µM); against Staphylococcus aureus [5], 3.1 µg/mL (≈ 8.63 µM); in the assay with Escherichia coli, 0.4 µg/mL (≈ 1.11 µM); in the assay with Enterococcus faecalis it was 25 µg/mL (≈ 69.6 µM); in the assay on Streptococcus pyogenes it was 3.1 µg/mL (≈ 8.63 µM). The MIC against Klebsiella pneumoniae amounted to 1.6 µg/mL (≈ 4.45 µM); against Streptococcus pneumoniae, 1.6 µg/mL (≈ 4.45 µM); in the assay on Pseudomonas aeruginosa, 12.5 µg/mL (≈ 34.8 µM); in the assay with Bacteria, 6.3 µg/mL (≈ 17.5 µM). The Ratio amounted to 2.09 in assay [1] and 5.45 in [3].

For `CC1CN(c2c(F)cc3c(=O)c(C(=O)O)cn(C4CC4)c3c2F)CCN1` (centres undefined), the MIC with Enterobacter cloacae came out at 0.05 µg/mL (≈ 0.138 µM); against Staphylococcus aureus [4], 0.2 µg/mL (≈ 0.55 µM); in the assay on Staphylococcus aureus [5] it was 0.1 µg/mL (≈ 0.275 µM); against Enterococcus faecalis, 0.4 µg/mL (≈ 1.1 µM); in the assay on Streptococcus pyogenes it was 0.4 µg/mL (≈ 1.1 µM); with Streptococcus pneumoniae, 0.4 µg/mL (≈ 1.1 µM). In addition, the MIC amounted to 0.4 µg/mL (≈ 1.1 µM) in the assay on Pseudomonas aeruginosa and 0.1 µg/mL (≈ 0.275 µM) in the assay on Bacteria. Further, the Ratio was found to be 0.066 in [1] and 0.26 in assay [3]. In [2], this compound returned a DNA cleavage of 1 µg/mL.

With `CC1(CN)CCN(c2c(F)cc3c(=O)c(C(=O)O)cn(C4CC4)c3c2F)C1` (centres undefined), the MIC in the assay with Enterobacter cloacae is 0.025 µg/mL (≈ 0.0662 µM); in the assay with Staphylococcus aureus [5], 0.003 µg/mL (≈ 0.00795 µM); against Escherichia coli it was 0.05 µg/mL (≈ 0.132 µM); in the assay with Enterococcus faecalis it was 0.013 µg/mL (≈ 0.0344 µM); in the assay with Streptococcus pyogenes, 0.025 µg/mL (≈ 0.0662 µM); against Klebsiella pneumoniae, 0.1 µg/mL (≈ 0.265 µM). Further, the values for the MIC against Streptococcus pneumoniae and in the assay with Bacteria were 0.006 µg/mL (≈ 0.0159 µM) and 0.2 µg/mL (≈ 0.53 µM), respectively. The Ratio in [1] was found to be 0.1; in [3], 0.095. The same compound came in with a DNA cleavage in [2] of 2.6 µg/mL.

As to `CCNCC1CCN(c2cc3c(cc2F)c(=O)c(C(=O)O)cn3-c2ccc(F)cc2F)C1` (centres undefined), the MIC in the assay on Enterobacter cloacae worked out at 0.4 µg/mL (≈ 0.898 µM); in the assay with Staphylococcus aureus [4] it was 0.1 µg/mL (≈ 0.224 µM); against Staphylococcus aureus [5], 0.025 µg/mL (≈ 0.0561 µM); against Escherichia coli, 0.2 µg/mL (≈ 0.449 µM); in the assay on Enterococcus faecalis, 0.2 µg/mL (≈ 0.449 µM); against Streptococcus pyogenes, 0.1 µg/mL (≈ 0.224 µM). Further, the MIC with Klebsiella pneumoniae was determined as 0.8 µg/mL (≈ 1.8 µM); against Streptococcus pneumoniae, 0.1 µg/mL (≈ 0.224 µM); against Pseudomonas aeruginosa, 3.1 µg/mL (≈ 6.96 µM); with Bacteria, 1.6 µg/mL (≈ 3.59 µM). For the same compound, the Ratio in [1] amounted to 0.79; in assay [3], 0.087.

`CC1(CN)CCN(c2cc3c(cc2F)c(=O)c(C(=O)O)cn3C2CC2)C1` (centres undefined): the MIC in the assay on Enterobacter cloacae is 0.8 µg/mL (≈ 2.23 µM); in the assay with Escherichia coli it was 0.2 µg/mL (≈ 0.556 µM); against Enterococcus faecalis, 0.1 µg/mL (≈ 0.278 µM); in the assay on Streptococcus pyogenes, 0.05 µg/mL (≈ 0.139 µM); in the assay on Klebsiella pneumoniae, 0.4 µg/mL (≈ 1.11 µM); in the assay on Streptococcus pneumoniae, 0.025 µg/mL (≈ 0.0696 µM). Also, the MIC with Pseudomonas aeruginosa and in the assay with Bacteria was 0.8 µg/mL (≈ 2.23 µM) each time. Moreover, the Ratio in assay [1] is 0.53; in [3], 0.044. In addition, in [2], the DNA cleavage was determined as 3 µg/mL.

The values are drawn from ChEMBL document CHEMBL1125920, “Synthesis and biological activity of 5-alkyl-1,7,8-trisubstituted-6-fluoroquinoline-3-carboxylic acids” (1991).
